Screening results from PubChem.
Shown are actives, neighbours in structure and some others; about 4.1% of the full set was active somewhere.
FLuc inh counter – counter-screen for luciferase assay inhibitors: firefly luciferase inhibition | inhibition, % at 10 µM | AID 1006 | 200,000 compounds, 1.5% hits | ATPLite firefly luciferase biochemical luminescence, 10 min | P08659;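 active = inhibition above about 50% when tested at 10 µM, limit read from the data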
Target sequence (P08659 whole entry, looked up): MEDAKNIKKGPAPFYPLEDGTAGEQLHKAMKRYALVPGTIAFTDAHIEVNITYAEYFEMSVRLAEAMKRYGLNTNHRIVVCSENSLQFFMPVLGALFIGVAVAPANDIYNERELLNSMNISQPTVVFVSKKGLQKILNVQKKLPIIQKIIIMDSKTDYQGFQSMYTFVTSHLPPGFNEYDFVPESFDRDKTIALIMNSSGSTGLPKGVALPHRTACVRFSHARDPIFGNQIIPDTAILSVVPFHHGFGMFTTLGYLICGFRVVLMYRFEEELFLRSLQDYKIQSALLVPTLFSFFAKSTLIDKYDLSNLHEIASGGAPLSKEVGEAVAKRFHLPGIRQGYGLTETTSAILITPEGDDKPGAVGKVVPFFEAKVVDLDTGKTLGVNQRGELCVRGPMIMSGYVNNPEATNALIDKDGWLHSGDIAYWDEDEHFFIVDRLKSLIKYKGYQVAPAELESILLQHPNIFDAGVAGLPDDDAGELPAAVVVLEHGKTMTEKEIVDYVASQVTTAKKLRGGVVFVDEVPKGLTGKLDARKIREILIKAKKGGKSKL
APP 5'UTR act – APP 5'UTR luciferase reporter activation | activation, % at 2 µM | 190,000 compounds, 1% hits | SH-SY5Y APP 5'UTR luciferase reporter, luminescence; zero percent = DMSO vehicle wells;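 active = activation above a set limit, based on mean plus 3 SD of controls, cut at about 140% in these data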
NF-kB neuron act – NF-kB expression increase, human neuronal cells; NF-kB reporter expression; hits give high values; fold change at 12.5 µM; 190,000 compounds, 1.6% hits; in the data active = fold change above about 3.3
STAT1 activator – increases IFN-gamma driven STAT1 reporter signal; NIH 3T3 STAT1-luciferase reporter, luminescence; 100% = IFN-gamma alone, no compound; 200,000 compounds, 2.6% hits; activation (% of control), % at 5.5 µM; AID 932;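 active = activation above the screen-wide mean activation plus 3 SD, cut at about 130% in these data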;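 also: raw ratio to IFN-gamma control signal so 100% means no change and 0% no light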
FLuc stim CS – firefly luciferase counter-screen for stimulation assays; P08659; ATPlite luciferase biochemical, luminescence, 10 min; 0 = ATP-free wells, 1 = DMSO control; activation factor at 10 µM; 200,000 tested, under 10 active;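 active = luciferase activation factor, scaled between plate controls, of at least 2 with compound at 10 µM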
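Material: luciferase plus luciferin reagent, cell-free. Medium: PBS buffer for ATP. Also added: ATP substrate, dispensed from a 10.24 µM working solution in PBS. Doses: test compounds dosed from 2 mM stocks in 100% DMSO. Incubation: 10 min post-reagent at room temperature. Technique: light output (luminescence). Read-out basis: luminescence gain marking luciferase activators.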
STAT1 activ conf – confirmation of STAT1 signaling activators | NIH 3T3 STAT1-luciferase reporter, IFN-gamma potentiation, luminescence; 100% = IFN-gamma EC80 alone, no compound | 1,200 compounds, 97% hits | shares compounds with STAT1 activator | AID 1262 | activation (% of control), % at 5.7 µM;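 active = activation above a set limit carried over from the earlier primary STAT1 screen, cut at about 140% in these data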;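 also: simple ratio to median IFN-gamma plus DMSO wells so 0% means no light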
NFkB act STAT1ct – activates NF-kappaB, counter-screen to STAT1 activators. shares compounds with STAT1 activator. HEK293T NF-kB luciferase reporter, TNF-alpha stimulated, luminescence; 100% = TNF-alpha with vehicle only. activation (% of control), % at 5.7 µM. 1,200 compounds, 43% hits. AID 1306;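 active = activation above the mean of solvent-only control wells plus 3 SD, set per campaign, cut at about 130% in these data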;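 also: TNF-alpha given at a submaximal dose yielding about 80% of full reporter signal; values are well signal over median control so 100% means no change and 0% no light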
STAT3 act STAT1c – activates human STAT3, counter-screen to STAT1 activators | AID 1316 | shares compounds with STAT1 activator | 1,200 compounds, 46% hits | activation (% of control), % at 5.7 µM | U3A cells STAT3-luciferase reporter, IL-6, luminescence; cells lack STAT1; 100 = IL-6 alone, no compound effect;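 active = activation above the solvent-only control well mean plus 3 SD, set per plate batch, cut at about 110% in these data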;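 also: 0% = no luminescence and 100% = median IL-6 plus DMSO wells; higher means more STAT3 reporter activation so hits are non-selective activators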
* hit, by the source's call; . = no result given.

SMILES | FLuc inh counter | APP 5'UTR act | NF-kB neuron act | STAT1 activator | FLuc stim CS | STAT1 activ conf | NFkB act STAT1ct | STAT3 act STAT1c
Cc1cccc(/C=N\NC(=O)c2ccc(Cl)cc2)c1O | 23 | 2 | 4.3* | 155* | 0.8 | 161* | 124 | 95
Cc1ccc(-c2nc3cc(NC(=O)C(C)C)ccc3o2)cc1C | 56* | 160* | 0.98 | 195* | 0.4 | 272* | 93 | 73
Cc1cccn2c1nc(=S)n2C(=O)c1ccco1 | 85* | 147* | 1 | 208* | 0.1 | 256* | 176* | 135*
CCCn1c(NC(=O)c2cccc(S(=O)(=O)N3CCCC3)c2)nc2ccccc21 | -5 | -25 | 0.3 | 88 | 1 | . | . | .
Cc1cc(/C=C(\C#N)C(=O)Nc2ccccc2F)c(C)[nH]1 | 15 | 147* | 5.5* | 172* | 0.8 | 235* | 141* | 116*
O=C(Nc1nnc(SCc2cccc3ccccc23)s1)C1COc2ccccc2O1 (stereo not drawn) | -6 | 8 | 1.1 | 106 | 1.1 | . | . | .
COCCN(Cc1ccccc1)C(=S)Nc1ccc(Cl)cc1 | -7 | -12 | 1.6 | 89 | 1.1 | . | . | .
COc1cc(C=O)ccc1OCCOCCOc1ccccc1Cl | 0 | 0 | 1.2 | 95 | 1 | . | . | .
CCOC(=O)c1sc(NC(=O)Nc2ccc(F)cc2)nc1C | 59* | 121 | 5.3* | 160* | 0.4 | 236* | 135* | 112*
Cc1cccc(-n2ncc3c(NC4CCCCC4)ncnc32)c1 | 70* | 180* | 7.2* | 168* | 0.3 | 239* | 138* | 102
CCOc1cccc2cc(-c3csc(NC(=O)CCC(=O)NCCCN4CCC(C)CC4)n3)c(=O)oc12 | 8 | 176* | 5.5* | 152* | 0.9 | 157* | 126 | 124*
c1nc2n(n1)C1=C(CCCC1)C1(CCCCC1)N2 | -4 | 9 | 1.5 | 105 | 1 | . | . | .
Cc1ccc(-c2nc3cc(NC(=O)C(C)C)ccc3o2)cc1 | 42 | 147* | 2.9 | 188* | 0.6 | 321* | 126 | 104
O=c1[nH]c2ccccc2nc1/C=C/c1ccccc1 | 60* | 105 | 2.6 | 162* | 0.4 | 188* | 128 | 121*
[O-][n+]1c2ccc3nonc3c2nn1-c1ccccc1Cl | -8 | -6 | 0.94 | 106 | 1.1 | . | . | .
N#Cc1ccsc1NC(=O)COC(=O)c1ccc(NC(N)=O)cc1 | 6 | 128 | 1.1 | 166* | 0.9 | 199* | 137* | 141*
Cn1c(SCn2nnc3ccccc3c2=O)nc2ccccc2c1=O | -4 | -2 | 0.97 | 91 | 1 | . | . | .
COCCCNC(=O)C(=O)NCCCOC(C)C | -3 | 15 | 0.92 | 107 | 1 | . | . | .
Cc1c(-c2ccccc2)[n+](=O)c2c(n1[O-])CCCCC2 | -4 | -20 | 0.98 | 103 | 1 | . | . | .
COc1ccc(CCNC(=O)CSc2ccc(-c3cccs3)nn2)cc1OC | -3 | 42 | 1 | 102 | 1 | . | . | .
O=C(/C=C/c1ccccc1O)c1ccc(Cl)cc1 | 18 | 25 | 1.9 | 93 | 0.8 | . | . | .
Cc1cc(/C=C(\C#N)C(=O)NCc2cccs2)c(C)n1-c1ccccc1F | 49 | 115 | 1.2 | 151* | 0.5 | 169* | 130 | 121*
CC1=CC2=NC(=O)/C(=C\c3cc(C)n(-c4ccccc4F)c3C)C(=N)N2O1 | 4 | 0 | 1.5 | 102 | 1 | . | . | .
COc1ccc(-c2cc(=O)c3ccccc3s2)cc1 | 67* | 134 | 5.6* | 179* | 0.3 | 223* | 136* | 120*
COc1ccc2c(C)nc(Nc3nc(C)c(C)c(=O)[nH]3)nc2c1 | 21 | 2 | 1.9 | 200* | 0.8 | 174* | 128 | 111*
